Experimental data gathered from unrelated publications.
Compare with care: the assays were run in different laboratories.
Target: Phosphatidylinositol 5-phosphate 4-kinase type-2 beta (PIP4K2B, Homo sapiens, UniProt P78356)
Residues used in one study (P78356 1-416): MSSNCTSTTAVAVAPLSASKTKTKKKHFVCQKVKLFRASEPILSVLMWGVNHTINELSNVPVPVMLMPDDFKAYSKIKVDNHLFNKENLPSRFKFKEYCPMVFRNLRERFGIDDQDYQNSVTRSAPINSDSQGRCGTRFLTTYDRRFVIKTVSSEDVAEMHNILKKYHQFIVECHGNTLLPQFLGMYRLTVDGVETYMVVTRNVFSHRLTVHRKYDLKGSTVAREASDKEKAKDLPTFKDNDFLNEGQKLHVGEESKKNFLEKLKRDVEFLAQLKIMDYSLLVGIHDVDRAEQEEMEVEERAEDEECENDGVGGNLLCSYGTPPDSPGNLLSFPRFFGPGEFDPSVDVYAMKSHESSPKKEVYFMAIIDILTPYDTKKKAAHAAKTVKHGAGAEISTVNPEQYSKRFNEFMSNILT

SMILES | test | setting | remaining binding [%]
O=C(NCCCN1CCOCC1)c1ccc(Nc2nccc(-c3cc4ccccc4s3)n2)cc1 | binding, competition with immobilised ligand | 1 µM | 11
COc1ccc2c(c1)O[C@H](c1ccc(OC)c(OC)c1)C[C@@H]2NC(=O)C1(c2ccc3c(c2)OC(F)(F)O3)CC1 | cell-free assay, competition with immobilised ligand | 1 µM | 80
O=C(NCC1CCOCC1)c1n[nH]cc1NC(=O)c1c(F)cccc1F | binding, competition with immobilised ligand | 1 µM | 100
CC(=O)c1c(NS(C)(=O)=O)c2cc(-c3ccc(Cl)cc3)c(-c3ccc(Cl)cc3Cl)nc2n(C)c1=O | cell-free assay, competition with immobilised ligand | 1 µM | 65
CN(C)c1nccc(-c2cnn3ncccc23)n1 | binding | 1 µM | 100
CNC(=O)[C@@H]1CC[C@@H](n2c(-c3ccc4cnccc4c3)nc3ccc(C(=O)NCc4cccc(C(N)=O)c4)cc32)C1 | binding, competition with immobilised ligand | 1 µM | 99
FC(F)(F)Oc1cccc(-c2cnc3ccc(-c4ccncc4)nn23)c1 | cell-free assay, competition with immobilised ligand | 5 µM | 100
O=C(c1ccc(Nc2nccc(-c3cc4ccccc4s3)n2)cc1)N1CCC(N2CCCC2)CC1 | binding, competition with immobilised ligand | 1 µM | 11
COc1cnc(Nc2cccc(S(N)(=O)=O)c2)nc1N1CCN(c2ccccc2)C(=O)C1 | binding, competition with immobilised ligand | 1 µM | 100
Cc1nc(N2CC[C@@H](O)C2)ncc1-c1cc(C(F)(F)F)cc2[nH]ncc12 | cell-free assay, competition with immobilised ligand | 1 µM | 100
Cc1cnn2ncc(-c3ccnc(N(C)C)n3)c2c1 | binding | 1 µM | 47
C[C@H](c1ccnc(Nc2nc3ccc(-c4cc(N(C)C)ncn4)cc3[nH]2)c1)N1CCN(C(=O)CC(F)(F)F)CC1 | cell-free assay, competition with immobilised ligand | 0.1 µM | 75
N[C@H]1CCN(c2nccc(-c3cnn4ncccc34)n2)C1 | binding | 1 µM | 100
CCOCCn1cc(C(=O)Nc2ccc(-n3nc(-c4cccnc4)cc3C(F)(F)F)cn2)ccc1=O | cell-free assay, competition with immobilised ligand | 1 µM | 68
c1cnn2ncc(-c3ccnc(N4CCC45COC5)n3)c2c1 | binding | 1 µM | 58
C[C@@H](c1cccc(C#N)c1)n1cc(Cl)cc(C(N)=O)c1=N | cell-free assay, competition with immobilised ligand | 1 µM | 73
CN(C)c1ncc(F)c(-c2cnn3ncccc23)n1 | binding | 1 µM | 100
O=C(c1ccc(Nc2ncc(Cl)c(-c3cc4ccccc4s3)n2)cc1)N1CCC(N2CCCC2)CC1 | binding, competition with immobilised ligand | 1 µM | 7.1
CNCc1ccccc1-c1csc([C@H](C)Nc2nc(C)nc3cc(OC)c(OC)cc23)c1 | cell-free assay, competition with immobilised ligand | 1 µM | 100
CN(C)c1nccc(-c2cnc3ncccn23)n1 | binding | 1 µM | 100
Cc1nc(NC(=O)N2CCC[C@H]2C(N)=O)sc1-c1ccnc(C(C)(C)C(F)(F)F)c1 | binding, competition with immobilised ligand | 10 µM | 100
CC1CCCN1c1nccc(-c2cnn3ncccc23)n1 (centres unmarked) | binding | 1 µM | 100
C[C@@H](c1ccc(-n2cnc3c(N)ncnc32)cc1)N1CCc2nn(C)c(Cc3ccccc3)c2C1=O | binding, competition with immobilised ligand | 0.1 µM | 69
